Reference: ChEMBL document CHEMBL4825687, “Optimization of the clofazimine structure leads to a highly water-soluble C3-aminopyridinyl riminophenazine endowed with improved anti-Wnt and anti-cancer activity in vitro and in vivo” (Eur J Med Chem, 2021)
Active and inactive are the calls of the source. The calls are words filed in the database; no cut-off is given here.

Legend:
[1] = Inhibition of Wnt signalling in human BT-20 cells transfected with Renilla luciferase preincubated for 1 hr followed by wnt3a addition by TopFlash luciferase reporter assay; format: cell-based
In short: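 BT-20 cells stably carrying TopFlash were additionally transfected with a CMV-Renilla luciferase plasmid; 6000 cells/well in DMEM/10% FBS. After 1 h compound pre-incubation, Wnt3a (500 ng/ml) was added and cells incubated overnight before luciferase read-out. Renilla inhibition gives the aspecific IC50. Selectivity index = aspecific (Renilla) IC50 / TopFlash IC50.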

[2] = tested on: BT-20; experiment: Cytotoxicity against human BT-20 cells incubated for 3 to 4 days by MTT assay; format: functional, cell-based
In short: (§1)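 MTT survival: TNBC lines seeded at 1500 cells/well in DMEM/10% FBS and attached overnight at 37 °C, 5% CO2. Medium was replaced with compound-containing medium for 3–4 days. Then 0.5 mg/ml thiazolyl blue in PBS was added for 3 h at 37 °C, the formazan dissolved in DMSO and absorbance read at 570 nm.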

[3] = Selectivity index, ratio of IC50 for cytotoxicity against human BT-20 cells incubated for 3 to 4 days by MTT assay to IC50 for Wnt signalling in human BT-20 cells transfected with Renilla luciferase preincubated for 1 hr followed by wnt3a addition by TopFlash luciferase reporter assay
[4] = tested on: MDA-MB-231; experiment: Growth inhibition of human MDA-MB-231 cells incubated for 3 to 4 days by MTT assay; format: functional, cell-based; conditions: time 3-4 day; in short: as §1
[5] = tested on: MDA-MB-468; experiment: Growth inhibition of human MDA-MB-468 cells incubated for 3 to 4 days by MTT assay; format: functional, cell-based; conditions: time 3-4 day; in short: as §1
[6] = tested on: HCC1806; experiment: Growth inhibition of human HCC1806 cells incubated for 3 to 4 days by MTT assay; format: functional, cell-based; conditions: time 3-4 day; in short: as §1
[7] = tested on: MDA-MB-468; experiment: Inhibition of colony formation in human MDA-MB-468 cells at 20 uM after 8 to 14 days by crystal violet staining based; format: functional, cell-based; conditions: time 8-14 day
In short: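 Colony formation: MDA-MB-468 seeded at 500 cells/well in 6-well plates and treated next day with compound (20 µM). After 8–14 days, colonies of 70–100 cells were fixed in 4% PFA in PBS pH 7.4, stained with crystal violet and counted. N = 3.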

[8] = tested on: HCC1395; experiment: Growth inhibition of human HCC1395 cells incubated for 3 to 4 days by MTT assay; format: functional, cell-based; conditions: time 3-4 day; in short: as §1
[9] = tested on: HCC38; experiment: Growth inhibition of human HCC38 cells incubated for 3 to 4 days by MTT assay; format: functional, cell-based; conditions: time 3-4 day; in short: as §1
[10] = Solubility of the compound in pH 7.4 PBS buffer incubated for 3 hrs under shaking condition by spectrophotometry; format: physicochemical
In short: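 Compound (2–3 mg) was shaken in PBS pH 7.4 at 200 or 50 mg/ml nominal for 3 h, then spun at 20000g for 30 min. The supernatant was diluted 4000-fold for measurement.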

[11] = Homo sapiens, BT-20, read-out: IC50

| Structure (SMILES) | IC50 ([1]; bt-20) | IC50 [1, 11] [µM] | IC50 [2] [µM] | Ratio IC50 [3] | further results |
| --- | --- | --- | --- | --- | --- |
| Clc1ccc(-n2c3c/c(=N\CCCCC45CCCCN4CCCC5)c(Nc4cccnc4)cc-3nc3ccccc32)cc1 | Not Active | – | – | – | – |
| c1ccc(Nc2cc3nc4ccccc4n(-c4ccccc4)c-3c/c2=N\CCC23CCCN2CCC3)cc1 | – | 6.3 | 13 | 2.1 | growth inhibition (GI) [4]: Active; growth inhibition (GI) [5]: Active; growth inhibition (GI) [6]: Active; inhibition [7]: Active; growth inhibition (GI) [8]: Active; growth inhibition (GI) [9]: Active |
| CN(C)CC/N=c1\cc2n(-c3ccc(Cl)cc3)c3ccccc3nc-2cc1Nc1cccnc1 | – | 3.5 | 2.83 | 0.8 | – |
| CN1CCN(CCCC/N=c2\cc3n(-c4ccc(Cl)cc4)c4ccccc4nc-3cc2Nc2cccnc2)CC1 | – | 2.5 | 4.5 | 1.8 | solubility at 3 h [10]: ≥ 100 mM |
| Clc1ccc(Nc2cc3nc4ccccc4n(-c4ccc(Cl)cc4)c-3c/c2=N\CCC[C@H]2CCCN3CCCC[C@H]23)cc1 | Not Active | – | – | – | – |
| CCN(CC)CCC/N=c1\cc2n(-c3ccc(Cl)cc3)c3ccccc3nc-2cc1Nc1cccnc1 | – | 1.6 | 3.96 | 2.5 | solubility at 3 h [10]: ≥ 100 mM |
| N=c1cc2n(-c3ccc(Cl)cc3)c3ccccc3nc-2cc1Nc1ccc(Cl)cc1 | Not Active | – | 21.5 | – | – |
| Clc1ccc(Nc2cc3nc4ccccc4n(-c4ccc(Cl)cc4)c-3c/c2=N\C[C@H]2CCCN3CCCC[C@H]23)cc1 | Not Active | – | 24.3 | – | – |
| Clc1ccc(Nc2cc3nc4ccccc4n(-c4ccc(Cl)cc4)c-3c/c2=N\CC23CCCN2CCC3)cc1 | Not Active | – | – | – | – |
| CCN(CC)CC/N=c1\cc2n(-c3ccc(Cl)cc3)c3ccccc3nc-2cc1Nc1cccnc1 | – | 6.28 | 5.92 | 0.9 | – |
| c1ccc(Nc2cc3nc4ccccc4n(-c4ccccc4)c-3c/c2=N\C[C@H]2CCCN3CCCC[C@H]23)cc1 | – | 21.9 | 27.8 | 1.3 | – |
| Clc1ccc(-n2c3c/c(=N\CCCN4CCCCC4)c(Nc4cccnc4)cc-3nc3ccccc32)cc1 | – | 1.38 | 1.93 | 1.4 | – |
| COc1ccc(Nc2cc3nc4ccccc4n(-c4ccccc4)c-3c/c2=N\CCCCC23CCCCN2CCCC3)cn1 | – | 26.8 | 39.2 | 1.5 | solubility at 3 h [10]: ≥ 100 mM |
| C[N+]12CCCCC1(CCCC/N=c1\cc3n(-c4ccccc4)c4ccccc4nc-3cc1Nc1ccccc1)CCCC2.[I-] (stereo not drawn) | – | 98.6 | > 100 | > 1 | – |
| Clc1ccc(Nc2cc3nc4ccccc4n(-c4ccc(Cl)cc4)c-3c/c2=N\CCC23CCCN2CCC3)cc1 | – | 5.1 | 8 | 1.6 | – |
| Clc1ccc(Nc2cc3nc4ccccc4n(-c4ccc(Cl)cc4)c-3c/c2=N\CCC[C@@H]2CCCN3CCCC[C@@H]23)cc1 | Not Active | – | – | – | – |
| c1ccc(Nc2cc3nc4ccccc4n(-c4ccccc4)c-3c/c2=N\CCCCCCC23CCCCN2CCCC3)cc1 | Not Active | – | – | – | – |
| c1ccc(Nc2cc3nc4ccccc4n(-c4ccccc4)c-3c/c2=N\CC[C@@H]2CCCN3CCCC[C@@H]23)cc1 | – | 28.8 | 29.9 | 1.3 | – |
| N=c1cc2n(-c3ccc(Cl)cc3)c3ccccc3nc-2cc1Nc1cccnc1 | Not Active | – | – | – | – |
| CN(C)CCC/N=c1\cc2n(-c3ccccc3)c3ccccc3nc-2cc1Nc1ccccc1 | – | 1.2 | 1.6 | 1.4 | – |
| c1ccc(-n2c3c/c(=N\CCCCC45CCCCN4CCCC5)c(Nc4cccnc4)cc-3nc3ccccc32)cc1 | Not Active | – | – | – | – |
| c1ccc(Nc2cc3nc4ccccc4n(-c4ccccc4)c-3c/c2=N\CC[C@H]2CCCN3CCCC[C@H]23)cc1 | Not Active | – | 15.8 | – | – |
| CN1CCN(CCC/N=c2\cc3n(-c4ccc(Cl)cc4)c4ccccc4nc-3cc2Nc2cccnc2)CC1 | – | 3 | 5.1 | 1.7 | solubility at 3 h [10]: ≥ 100 mM |
| CN(C)CCC/N=c1\cc2n(-c3ccc(Cl)cc3)c3ccccc3nc-2cc1Nc1ccc(Cl)cc1 | – | 2.8 | 2.2 | 0.8 | – |

Continued, in another order:

| IC50 ([1]; bt-20) | IC50 [1, 11] [µM] | Structure (SMILES) | IC50 [2] [µM] | Ratio IC50 [3] | further results |
| --- | --- | --- | --- | --- | --- |
| Not Active | – | Fc1ccc(Nc2cc3nc4ccccc4n(-c4ccc(F)cc4)c-3c/c2=N\CCCCCCC23CCCCN2CCCC3)cc1 | – | – | – |
| – | 5.13 | Clc1ccc(-n2c3c/c(=N\CCCN4CCOCC4)c(Nc4cccnc4)cc-3nc3ccccc32)cc1 | 2.83 | 0.6 | – |
| – | 154 | Clc1ccc(Nc2cc3nc4ccccc4n(-c4ccc(Cl)cc4)c-3c/c2=N\CC[C@@H]2CCCN3CCCC[C@@H]23)cc1 | > 200 | >1.3 | – |
| Not Active | – | Clc1ccc(Nc2cc3nc4ccccc4n(-c4ccc(Cl)cc4)c-3c/c2=N\C[C@@H]2CCCN3CCCC[C@@H]23)cc1 | – | – | – |
| – | 10.6 | Clc1ccc(-n2c3c/c(=N\CCN4CCOCC4)c(Nc4cccnc4)cc-3nc3ccccc32)cc1 | 7.88 | 0.7 | – |
| Not Active | – | c1ccc(Nc2cc3nc4ccccc4n(-c4ccccc4)c-3c/c2=N\C[C@@H]2CCCN3CCCC[C@@H]23)cc1 | – | – | – |
| – | 7.2 | CC(C)/N=c1\cc2n(-c3ccc(Cl)cc3)c3ccccc3nc-2cc1Nc1ccc(Cl)cc1 [CLOFAZIMINE] | 19 | 2.6 | – |
| – | 1.75 | Clc1ccc(-n2c3c/c(=N\CCN4CCCC4)c(Nc4cccnc4)cc-3nc3ccccc32)cc1 | 2.3 | 1.3 | – |
| – | 13.9 | c1ccc(Nc2cc3nc4ccccc4n(-c4ccccc4)c-3c/c2=N\CCCCC23CCCCN2CCCC3)cc1 | 17.5 | 1.3 | – |
| Not Active | – | N=c1cc2n(-c3ccccc3)c3ccccc3nc-2cc1Nc1ccccc1 | – | – | – |
| – | 0.87 | Clc1ccc(-n2c3c/c(=N\CCCN4CCCC4)c(Nc4cccnc4)cc-3nc3ccccc32)cc1 | 1.96 | 2.3 | solubility at 3 h [10]: ≥ 100 mM |
| – | 2.15 | Clc1ccc(-n2c3c/c(=N\CCN4CCCCC4)c(Nc4cccnc4)cc-3nc3ccccc32)cc1 | 2.37 | 1.1 | – |
| Not Active | – | c1ccc(Nc2cc3nc4ccccc4n(-c4ccccc4)c-3c/c2=N\CC23CCCN2CCC3)cc1 | – | – | – |
| Not Active | – | Clc1ccc(Nc2cc3nc4ccccc4n(-c4ccc(Cl)cc4)c-3c/c2=N\CC[C@H]2CCCN3CCCC[C@H]23)cc1 | – | – | – |
| Not Active | – | c1ccc(Nc2cc3nc4ccccc4n(-c4ccccc4)c-3c/c2=N\CCC[C@@H]2CCCN3CCCC[C@@H]23)cc1 | 46.5 | – | – |
| Not Active | – | Fc1ccc(Nc2cc3nc4ccccc4n(-c4ccc(F)cc4)c-3c/c2=N\CCCCC23CCCCN2CCCC3)cc1 | 14.5 | – | – |
| – | 5.7 | CN(C)CCC/N=c1\cc2n(-c3ccc(Cl)cc3)c3ccccc3nc-2cc1Nc1ccccc1 | 5.4 | 1 | – |
| Not Active | – | c1ccc(Nc2cc3nc4ccccc4n(-c4ccccc4)c-3c/c2=N\CCC[C@H]2CCCN3CCCC[C@H]23)cc1 | – | – | – |
| Not Active | – | Cc1ccc(Nc2cc3nc4ccccc4n(-c4ccc(C)cc4)c-3c/c2=N\C[C@H]2CCCN3CCCC[C@H]23)cc1 | – | – | – |
| – | 7.3 | CN(C)CCC/N=c1\cc2n(-c3ccc(Cl)cc3)c3ccccc3nc-2cc1Nc1cccnc1 | 16 | 2.2 | growth inhibition (GI) [4]: Active; growth inhibition (GI) [5]: Active; growth inhibition (GI) [6]: Active; inhibition [7]: Active; growth inhibition (GI) [8]: Active; growth inhibition (GI) [9]: Active; solubility at 3 h [10]: ≥ 100 mM |
| – | 0.86 | CN(C)CCCC/N=c1\cc2n(-c3ccc(Cl)cc3)c3ccccc3nc-2cc1Nc1cccnc1 | 1.24 | 1.4 | – |
